Reference: ChEMBL document CHEMBL1135739, “Radiolabeled amino acids for tumor imaging with PET: radiosynthesis and biological evaluation of 2-amino-3-[18F]fluoro-2-methylpropanoic acid and 3-[18F]fluoro-2-methyl-2-(methylamino)propanoic acid” (J Med Chem, 2002)

Assays:
Rattus norvegicus [1] = organism: Rattus norvegicus; assay: Radioactivity distribution in kidney of tumor-bearing fischer rat after injection of [18F]fluoro-2-methylpropanoic acid after 120 min; format: ADME, organism-based; details: in vivo, 2 h
Outline: (§1)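 Male Fischer 344 rats carried intracranial 9L gliosarcoma, stereotactically implanted (4×10^4 cells) and used 17–19 days later. Awake, restrained animals received about 35 μCi tracer in 0.3 mL sterile water via the tail vein and were killed at 5, 60 or 120 min (n = 4–5). Tissues were weighed, gamma-counted, decay-corrected and reported as %ID/g ± standard error.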

Rattus norvegicus [2] = organism: Rattus norvegicus; assay: Radioactivity distribution in testis of normal fischer rat after injection of [18F]fluoro-2-methylpropanoic acid after 120 min.; format: ADME, organism-based; details: in vivo, 2 h
Outline: (§2)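 Male Fischer 344 rats (200–250 g), fed ad libitum, under intramuscular ketamine:xylazine anesthesia, got ~85 μCi radiotracer in 0.3 mL sterile water by tail-vein catheter. Groups of four were killed at 5, 30, 60 or 120 min. Dissected tissues were weighed and gamma-counted with dose standards. Counts were decay-corrected and given as %ID/g, mean ± standard error. Tissues were compared by one-way ANOVA.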

Rattus norvegicus [3] = organism: Rattus norvegicus; assay: Radioactivity distribution in kidney of normal fischer rat after injection of [18F]fluoro-2-methylpropanoic acid after 30 min.; format: ADME, organism-based; details: in vivo, 0.5 h
Outline: (§3)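 Normal male Fischer 344 rats (200–250 g), anesthetized with i.m. ketamine:xylazine (1:1), got ~85 μCi of tracer in 0.3 mL sterile water i.v. via tail-vein catheter. Groups of four were killed at 5, 30, 60 or 120 min. Tissues were weighed and gamma-counted against dose standards, and counts were decay-corrected to %ID/g. Results are mean ± standard error (n = 4), compared by one-way ANOVA.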

Rattus norvegicus [4] = organism: Rattus norvegicus; assay: Radioactivity distribution in brain of tumor-bearing fischer rat after injection of [18F]fluoro-2-methylpropanoic acid after 5 min; format: ADME, organism-based; details: in vivo
Outline: (§4)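 Male Fischer 344 rats carried intracranial 9L gliosarcoma, implanted stereotactically (4×10^4 cells) and used 17–19 days later. Awake restrained rats got ~35 μCi of tracer in 0.3 mL sterile water by tail-vein injection and were killed at 5, 60 or 120 min. Tissues were weighed and gamma-counted, and counts were decay-corrected to %ID/g. Results are mean ± standard error; n = 4 at 5 and 120 min, n = 5 at 60 min.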

Rattus norvegicus [5] = organism: Rattus norvegicus; assay: Radioactivity distribution in heart of tumor-bearing fischer rat after injection of [18F]fluoro-2-methylpropanoic acid after 60 min; format: ADME, organism-based; details: in vivo, 1 h; outline: as §4
Rattus norvegicus [6] = organism: Rattus norvegicus; assay: Radioactivity distribution in kidney of tumor-bearing fischer rat after injection of [18F]fluoro-2-methylpropanoic acid after 60 min; format: ADME, organism-based; details: in vivo, 1 h; outline: as §1
Rattus norvegicus [7] = organism: Rattus norvegicus; assay: Radioactivity distribution in brain of tumor-bearing fischer rat after injection of [18F]fluoro-2-methylpropanoic acid after 60 min; format: ADME, organism-based; details: in vivo, 1 h; outline: as §4
Rattus norvegicus [8] = organism: Rattus norvegicus; assay: Radioactivity distribution in liver of normal fischer rat after injection of [18F]fluoro-2-methylpropanoic acid after 60 min.; format: ADME, organism-based; details: in vivo, 1 h
Outline: (§5)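 Male Fischer 344 rats (200–250 g), fed ad libitum, anesthetized with intramuscular ketamine:xylazine (1:1, 0.1 mL/100 g). About 85 μCi tracer in 0.3 mL sterile water was given by tail-vein catheter. Groups of four were killed at 5, 30, 60 or 120 min. Tissues were weighed and gamma-counted against dose standards, decay-corrected, and expressed as %ID/g (mean ± standard error).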

Rattus norvegicus [9] = organism: Rattus norvegicus; assay: Radioactivity distribution in muscle of tumor-bearing fischer rat after injection of [18F]fluoro-2-methylpropanoic acid after 120 min; format: ADME, organism-based, Muscle tissue; details: in vivo, 2 h; outline: as §1
Rattus norvegicus [10] = organism: Rattus norvegicus; assay: Radioactivity distribution in blood of normal fischer rat after injection of [18F]fluoro-2-methylpropanoic acid after 30 min.; format: ADME, organism-based; details: in vivo, 0.5 h; outline: as §3
Rattus norvegicus [11] = organism: Rattus norvegicus; assay: Radioactivity distribution in pancreas of normal fischer rat after injection of [18F]fluoro-2-methylpropanoic acid after 60 min.; format: ADME, organism-based; details: in vivo, 1 h; outline: as §5
Rattus norvegicus [12] = organism: Rattus norvegicus; assay: Radioactivity distribution in testis of normal fischer rat after injection of [18F]fluoro-2-methylpropanoic acid after 5 min.; format: ADME, organism-based; details: in vivo; outline: as §2

In the case of CC(N)(C[18F])C(=O)O.Cl (configuration not stated), the ID/g (Rattus norvegicus [1]) is reported as 3.64%, the ID/g (Rattus norvegicus [2]) is reported as 0.1% and the ID/g (Rattus norvegicus [3]) is reported as 5.59%. The ID/g (Rattus norvegicus [4]) was 0.035%, the ID/g (Rattus norvegicus [5]) was 0.33% and the ID/g (Rattus norvegicus [6]) was 6.2%. It also gave an ID/g (Rattus norvegicus [7]) of 0.054%, an ID/g (Rattus norvegicus [8]) of 0.5% and an ID/g (Rattus norvegicus [9]) of 0.21%. The ID/g (Rattus norvegicus [10]) was 0.25%, the ID/g (Rattus norvegicus [11]) was 2.95% and the ID/g (Rattus norvegicus [12]) was 0.17%.
